Laboratory results as given in ChEMBL document CHEMBL1142220, “Small-molecule synergist of the Wnt/beta-catenin signaling pathway” (Proc Natl Acad Sci U S A, 2007).
Blank lines part the entries; values can stand above or below the compound they belong to. The source made the active and inactive calls. The calls are words filed in the database; no cut-off is given here.

Legend:
HEK293 [1] = test: Effect on Wnt/[…] reporter pathway in HEK293 cells expressing super(8X)TOPFlash reporter assessed as luciferase activity in presence of Wnt-3a; assay type: functional, cell-based; conditions: Homo sapiens
How it was run: (§1)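 HEK293 cells transfected with Super(8X)TOPFlash reporter plus renilla control; 24 h post-transfection, compound added over a dose range with or without Wnt-3a conditioned medium (1:1 vol/vol to growth medium); firefly luciferase read 36 h later, normalized to renilla; error bars SD.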

HEK293 [2] = test: Reduction of super(8X)TOPFlash reporter activity in HEK293 cells at 0.25 uM in presence of Wnt-3a conditional medium relative to control; assay type: functional, Homo sapiens; parameters: scale not given: the % may be the effect or the level left
How it was run: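 HEK293 cells carrying the Super(8X)TOPFlash luciferase reporter, treated at 0.25 μM in Wnt-3a conditioned medium; reporter luciferase activity compared with DMSO-treated control cells under the same Wnt-3a stimulation.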

[3] = Activation of Wnt/[…] pathway in Xenopus embryos assessed as partial double axis formation at 10 uM in presence of XWnt-8 RNA after 24 hrs; assay type: functional
How it was run: (§2)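 XWnt-8 RNA (0.5 pg) co-injected with 10 nL of 10 μM compound (or 10 nL water) into one ventral blastomere at 16- to 32-cell stage; embryos kept 24 h, then scored for partial versus full double axis formation.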

HEK293 [4] = test: Effect on Wnt/[…] reporter pathway in HEK293 cells expressing super(8X)TOPFlash reporter assessed as luciferase activity at 2.5 uM in presence of Wnt-3a; assay type: functional, Homo sapiens
How it was run: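 HEK293 cells (20,000/well) reverse-transfected with Super(8X)TOPFlash and pTK-RL (Fugene6), 24 h at 37°C; compound 2.5 μM plus Wnt-3a conditioned medium (1:1 vol/vol) added; Dual-Glo luciferase read 36 h later, fold activation normalized to renilla; mean of three independent data points.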

HEK293 [5] = test: Induction of Wnt-3a-induced DKK1 gene expression in HEK293 cells in presence of Wnt-3a; assay type: functional, cell-based; conditions: Homo sapiens
HEK293 [6] = test: Effect on Wnt/[…] reporter pathway in HEK293 cells expressing superFOPFlash reporter plasmid assessed as luciferase activity at 0.11 to 25 uM in presence of Wnt-3a; assay type: functional, cell-based; conditions: Homo sapiens, 0.011 to 25 uM, in the assay text read “0.011 to 25 uM” for “0.11 to 25 uM”
How it was run: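 SuperFOPFlash reporter (mutated β-catenin/TCF sites) transfected into HEK293 cells; compound 0.011–25 μM given with Wnt-3a conditioned medium 24 h after transfection; luciferase read after 36 h, normalized to renilla.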

HEK293 [7] = test: Induction of Wnt-3a-induced Axin2 gene expression in HEK293 cells in presence of Wnt-3a; assay type: functional, cell-based; conditions: Homo sapiens
[8] = target: ADP-ribosylation factor 6 (Mus musculus) (UniProt P62331); test: Inhibition of ADP-ribosylation factor 6 activity in mouse NIH3T3 cells assessed as increase in endogenous ARF6-GTP level at 2.5 uM relative to control; assay type: cell-based
[9] = target: ADP-ribosylation factor 6 (Mus musculus) (UniProt P62331); test: Inhibition of ADP-ribosylation factor 6 activity in mouse NIH3T3 cells assessed as increase in endogenous ARF6-GTP level at 1 uM relative to control; assay type: cell-based
HEK293 [10] = test: Effect on Wnt/[…] reporter pathway in HEK293 cells expressing super(8X)TOPFlash reporter plasmid assessed as luciferase activity in presence of recombinant Wnt-3a; assay type: functional, cell-based; conditions: Homo sapiens
MDA-MB-231 [11] = test: Inhibition of migration of AMAP1 expressing human MDA-MB-231 cells; assay type: functional, cell-based
How it was run: (§3)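 Modified Boyden chambers, filter underside coated with 5 μg/cm² Matrigel; MDA-MB-231 cells (5,000/well) seeded upper chamber in RPMI1640 with 0.5% BSA plus compound, lower chamber DMEM with 10% FBS; after 12 h, cells on lower side counted by microscopy versus DMSO.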

[12] = target: ADP-ribosylation factor GTPase-activating protein 1, ARFGAP1 (Homo sapiens) (UniProt Q8N6T3); test: Binding affinity to purified ARFGAP1 by surface plasmon resonance analysis
[13] = Activation of Wnt/[…] pathway in Xenopus embryos assessed as full axis formation at 10 uM in presence of XWnt-8 RNA after 24 hrs; assay type: functional; how it was run: as §2
HEK293 [14] = test: Effect on Wnt/[…] reporter pathway in HEK293 cells expressing super(8X)TOPFlash reporter plasmid assessed as luciferase activity; assay type: functional, Homo sapiens; how it was run: as §1
MDA-MB-231 [15] = test: Inhibition of migration of AMAP1 expressing human MDA-MB-231 cells at 2.5 uM relative to control; assay type: functional; parameters: scale not given: the % may be the effect or the level left; how it was run: as §3

Sequence of ADP-ribosylation factor 6 (Mus musculus) (P62331 whole entry): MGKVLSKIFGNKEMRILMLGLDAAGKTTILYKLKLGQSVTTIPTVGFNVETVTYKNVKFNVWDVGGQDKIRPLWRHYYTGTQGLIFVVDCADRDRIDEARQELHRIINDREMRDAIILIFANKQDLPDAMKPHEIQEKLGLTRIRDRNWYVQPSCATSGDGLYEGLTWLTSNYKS
Sequence of ADP-ribosylation factor GTPase-activating protein 1, ARFGAP1 (Homo sapiens) (Q8N6T3 whole entry, looked up): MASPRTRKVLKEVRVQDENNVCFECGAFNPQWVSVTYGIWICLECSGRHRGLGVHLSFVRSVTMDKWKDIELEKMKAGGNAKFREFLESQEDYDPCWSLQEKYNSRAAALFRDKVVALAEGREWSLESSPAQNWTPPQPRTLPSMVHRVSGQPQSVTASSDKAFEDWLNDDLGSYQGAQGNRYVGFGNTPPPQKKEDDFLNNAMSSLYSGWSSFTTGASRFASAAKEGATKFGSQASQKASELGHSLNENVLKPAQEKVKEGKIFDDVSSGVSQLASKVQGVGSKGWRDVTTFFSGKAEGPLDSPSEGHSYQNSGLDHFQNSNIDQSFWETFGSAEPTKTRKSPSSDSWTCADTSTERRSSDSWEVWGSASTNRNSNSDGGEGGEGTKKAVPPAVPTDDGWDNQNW

Compound: OC[C@H](Cc1ccccc1)Nc1nc(NCc2ccc3c(c2)OCO3)nc2c1ncn2Cc1ccc(-c2ccccc2)cc1
EC50 (HEK293 [1]): > 7100 nM

Compound: [N-]=[N+]=Nc1ccc(C[C@@H](CO)Nc2nc(Oc3ccc4c(c3)CCC4)nc3c2ncn3Cc2ccc(-c3ccccc3)cc2)cc1
EC50 (HEK293 [1]): 600 nM

Compound: O=[N+]([O-])c1ccc(-c2ccc(Cn3cnc4c(N[C@H](CO)Cc5ccccc5)nc(Oc5ccc6c(c5)CCC6)nc43)cc2)cc1
EC50 (HEK293 [1]): 1500 nM

Compound: FC(F)(F)c1ccc(Cn2cnc3c(NCCc4ccccc4)nc(Oc4ccc5c(c4)CCC5)nc32)cc1
EC50 (HEK293 [1]): > 7100 nM

Compound: C[C@H]1CCC/C=C/[C@@H]2C[C@H](O)C[C@H]2[C@H](O)/C=C/C(=O)O1 [BREFELDIN A]
Activity (HEK293 [2]): 50%

Compound: OC[C@H](Cc1ccccc1)Nc1nc(Oc2cccc(-c3ccccc3)c2)nc2c1ncn2Cc1ccc(-c2ccccc2)cc1
EC50 (HEK293 [1]): 3100 nM

Compound: O=[N+]([O-])c1ccc(C[C@@H](CO)Nc2nc(Oc3ccc4c(c3)CCC4)nc3c2ncn3Cc2ccc(-c3ccccc3)cc2)cc1
EC50 (HEK293 [1]): 400 nM

Compound: OC[C@H](Cc1ccccc1)Nc1nc(Oc2ccc3c(c2)CCC3)nc2c1ncn2Cc1ccccc1
EC50 (HEK293 [1]): > 7100 nM

Compound: OC[C@H](Cc1ccccc1)Nc1nc(Oc2cccc3ccccc23)nc2c1ncn2Cc1ccc(-c2ccccc2)cc1
EC50 (HEK293 [1]): 4600 nM

Compound: OC[C@@H](Cc1ccccc1)Nc1nc(Oc2ccc3c(c2)CCC3)nc2c1ncn2Cc1ccc(-c2ccccc2)cc1
EC50 (HEK293 [1]): > 7100 nM

Compound: OC[C@H](Cc1ccccc1)Nc1nc(Nc2cccc3ccccc23)nc2c1ncn2Cc1ccc(-c2ccccc2)cc1
EC50 (HEK293 [1]): > 7100 nM

Compound: CC1(C)Cc2cc(Oc3nc(NCc4ccccc4)c4ncn(Cc5ccc(-c6ccccc6)cc5)c4n3)ccc2O1
EC50 (HEK293 [1]): 1700 nM

Activity [8]: Active
Activity [9]: Active
Kd [12]: 620 nM
Compound: OC[C@H](Cc1ccccc1)Nc1nc(Oc2ccc3c(c2)CCC3)nc2c1ncn2Cc1ccc(-c2ccccc2)cc1
Activity [3]: 30.2%
Activity (HEK293 [4]): 200
EC50 (HEK293 [1]): 500 nM
Activity (HEK293 [5]): Active
Activity (HEK293 [6]): inactive
Activity (HEK293 [7]): Active
Activity (HEK293 [10]): Active
Activity (MDA-MB-231 [11]): Dose-dependent effect
Activity [13]: 20.9%
Activity (HEK293 [14]): 2
Activity (MDA-MB-231 [15]): 80%
